Calls of active or inactive are those of the source. No cut-off for these calls is given here.
Legend:
[1] = target: C-X-C chemokine receptor type 3 (Homo sapiens) (UniProt P49682); test: Antagonist activity at human CXCR3 expressed in CHOK1 cells assessed as inhibition of CXCL11-induced cAMP accumulation at 10 uM preincubated for 30 mins followed agonist addition measured after 30 to 60 mins; format: functional, cell-based
How it was run: (§1)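 GPCR cAMP assay with a single test concentration of 10 μM; result expressed as percentage inhibition for each chemokine receptor.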

[2] = target: Voltage-dependent N-type calcium channel subunit alpha-1B (Rattus norvegicus) (UniProt Q02294); test: Displacement of [125I]omega-conotoxin GVIA from rat brain Cav2.2 at 10 uM after 30 mins by scintillation counting
Voltage-dependent N-type calcium channel subunit alpha-1B (Rattus norvegicus), sequence (Q02294 whole entry, looked up): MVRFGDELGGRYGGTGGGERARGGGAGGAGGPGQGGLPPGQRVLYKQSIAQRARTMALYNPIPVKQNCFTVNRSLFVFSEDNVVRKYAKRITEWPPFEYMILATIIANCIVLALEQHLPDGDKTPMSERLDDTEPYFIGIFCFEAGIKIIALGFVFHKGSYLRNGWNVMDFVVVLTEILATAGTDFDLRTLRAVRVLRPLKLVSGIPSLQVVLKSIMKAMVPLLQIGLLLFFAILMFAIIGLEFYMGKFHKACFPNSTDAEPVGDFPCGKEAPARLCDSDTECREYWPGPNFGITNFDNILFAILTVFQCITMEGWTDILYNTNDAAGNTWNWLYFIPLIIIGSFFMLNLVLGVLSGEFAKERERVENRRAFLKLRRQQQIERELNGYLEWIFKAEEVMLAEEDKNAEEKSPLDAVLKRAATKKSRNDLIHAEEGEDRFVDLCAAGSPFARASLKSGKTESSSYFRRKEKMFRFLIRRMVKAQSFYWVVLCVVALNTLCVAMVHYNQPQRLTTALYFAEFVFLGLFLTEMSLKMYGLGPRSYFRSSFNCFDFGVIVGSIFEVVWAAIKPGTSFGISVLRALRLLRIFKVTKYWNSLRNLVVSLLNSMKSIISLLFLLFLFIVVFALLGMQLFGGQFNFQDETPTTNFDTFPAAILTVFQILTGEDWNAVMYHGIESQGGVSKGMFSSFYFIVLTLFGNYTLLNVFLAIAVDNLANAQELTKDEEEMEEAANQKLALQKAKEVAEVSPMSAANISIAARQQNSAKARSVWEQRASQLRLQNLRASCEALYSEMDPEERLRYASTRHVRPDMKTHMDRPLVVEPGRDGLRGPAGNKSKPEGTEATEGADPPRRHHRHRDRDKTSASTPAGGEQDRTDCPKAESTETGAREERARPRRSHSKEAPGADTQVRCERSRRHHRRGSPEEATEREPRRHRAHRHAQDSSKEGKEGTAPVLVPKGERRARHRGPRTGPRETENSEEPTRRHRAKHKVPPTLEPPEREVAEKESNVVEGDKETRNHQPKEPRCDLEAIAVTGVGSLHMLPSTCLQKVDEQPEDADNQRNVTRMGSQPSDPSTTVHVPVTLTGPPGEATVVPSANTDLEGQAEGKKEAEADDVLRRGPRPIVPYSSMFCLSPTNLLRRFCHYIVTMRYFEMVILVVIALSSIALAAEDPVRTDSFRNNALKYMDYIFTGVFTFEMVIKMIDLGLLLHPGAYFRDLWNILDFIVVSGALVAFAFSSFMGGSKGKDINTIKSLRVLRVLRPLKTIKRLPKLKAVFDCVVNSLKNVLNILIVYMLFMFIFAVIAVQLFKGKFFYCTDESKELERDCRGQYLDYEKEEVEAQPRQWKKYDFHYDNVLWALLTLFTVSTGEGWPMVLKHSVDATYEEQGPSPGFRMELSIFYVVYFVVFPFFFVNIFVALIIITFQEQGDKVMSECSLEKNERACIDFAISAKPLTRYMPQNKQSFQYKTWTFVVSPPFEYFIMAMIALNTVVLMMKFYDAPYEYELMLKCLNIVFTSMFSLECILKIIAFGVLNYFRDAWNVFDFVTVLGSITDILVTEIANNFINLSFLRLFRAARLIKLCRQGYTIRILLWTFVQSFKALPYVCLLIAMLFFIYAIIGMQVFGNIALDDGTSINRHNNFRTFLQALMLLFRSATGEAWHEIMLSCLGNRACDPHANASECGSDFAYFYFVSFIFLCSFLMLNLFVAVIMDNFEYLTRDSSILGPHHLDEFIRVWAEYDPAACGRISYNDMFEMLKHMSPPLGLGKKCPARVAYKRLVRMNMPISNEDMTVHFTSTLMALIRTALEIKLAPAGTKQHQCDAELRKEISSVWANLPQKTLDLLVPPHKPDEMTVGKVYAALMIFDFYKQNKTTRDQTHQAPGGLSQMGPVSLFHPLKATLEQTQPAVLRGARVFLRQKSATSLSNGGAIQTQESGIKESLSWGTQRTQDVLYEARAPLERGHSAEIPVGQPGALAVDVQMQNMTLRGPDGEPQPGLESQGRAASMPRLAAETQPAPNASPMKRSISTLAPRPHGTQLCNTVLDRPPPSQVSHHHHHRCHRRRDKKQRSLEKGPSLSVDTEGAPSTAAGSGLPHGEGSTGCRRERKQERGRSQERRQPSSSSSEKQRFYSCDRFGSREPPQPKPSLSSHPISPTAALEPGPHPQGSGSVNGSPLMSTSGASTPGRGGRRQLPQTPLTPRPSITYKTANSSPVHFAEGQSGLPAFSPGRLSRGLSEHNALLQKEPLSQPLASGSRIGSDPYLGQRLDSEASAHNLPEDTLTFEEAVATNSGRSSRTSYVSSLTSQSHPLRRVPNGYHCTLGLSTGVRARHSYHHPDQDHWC

Rattus norvegicus [3] = test: Hepatotoxicity in Sprague-Dawley rat assessed as effect on liver size at 50 mg/kg/day, sc administered for 14 days relative to control; format: toxicity, organism-based; conditions: in vivo, 336 h
How it was run: (§2)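 Non-GLP 14-day repeated-dose study in SD rats given 50 mg/kg/day SC. Major organs (liver, kidney, lung, heart) compared with vehicle for size, weight and colour. Blood analysed for hematological and biochemical parameters.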

Rattus norvegicus [4] = test: Renal toxicity in Sprague-Dawley rat assessed as effect on kidney weight at 50 mg/kg/day, sc administered for 14 days relative to control; format: organism-based; conditions: in vivo, 336 h; how it was run: as §2
[5] = target: C-C chemokine receptor type 5 (Homo sapiens) (UniProt P51681); test: Antagonist activity at human CCR5 expressed in CHOK1 cells assessed as inhibition of CCL3-induced cAMP accumulation at 10 uM preincubated for 30 mins followed agonist addition measured after 30 to 60 mins; format: functional, cell-based; how it was run: as §1
C-C chemokine receptor type 5 (Homo sapiens), sequence (P51681 whole entry, looked up): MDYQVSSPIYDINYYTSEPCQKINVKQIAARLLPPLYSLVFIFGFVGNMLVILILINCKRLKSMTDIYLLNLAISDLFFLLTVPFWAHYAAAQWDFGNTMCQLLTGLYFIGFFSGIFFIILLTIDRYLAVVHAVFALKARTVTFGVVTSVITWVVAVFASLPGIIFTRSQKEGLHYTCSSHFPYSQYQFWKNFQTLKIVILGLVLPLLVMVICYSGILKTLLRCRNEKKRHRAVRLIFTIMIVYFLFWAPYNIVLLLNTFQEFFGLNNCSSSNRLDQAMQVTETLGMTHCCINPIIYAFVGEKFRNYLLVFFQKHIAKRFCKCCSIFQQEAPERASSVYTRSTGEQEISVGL

Rattus norvegicus [6] = test: Renal toxicity in Sprague-Dawley rat assessed as effect on kidney histology parameters up to 100 mg/kg/day, sc after 24 hrs by H and E staining based microscopy; format: organism-based; conditions: in vivo
How it was run: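 Acute kidney histology study in SD rats at doses up to 100 mg/kg. Renal tissue compared with controls by photomicrographs.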

[7] = AUC (0 to 4 hrs) in C57BL/6 mouse at 6 mg/kg, sc measured up to 4 hrs post dose by LC-MS/MS analysis; format: ADME, organism-based; design: dose 6 mg/kg, time < 4 hr, route subcutaneous; conditions: in vivo
How it was run: (§3)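 Male C57BL/6 mice (23.4–25.4 g), quarantined one week, non-fasted, n = 3; single SC dose of 6 mg/kg in 100% saline. Blood taken by cardiac puncture at 0, 0.03, 0.08, 0.25, 1, 1.5, 2 and 4 h and stored at -80 °C. Plasma analysed by LC–MS/MS; parameters from non-compartmental analysis; mean ± SD.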

Mus musculus [8] = test: Induction hematopoietic stem cell mobilization in C57BL/6 mouse assessed as increase in CXCR4+ cells in blood at 50 mg/kg, sc measured after 2 hrs by APC-conjugated anti-CXCR4-staining based flow cytometry relative to vehicle control; format: functional, organism-based
How it was run: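 Male C57BL/6 mice, 8–10 weeks old, given a single SC injection at escalating doses of 1, 6, 20, 35 and 50 mg/kg. Blood collected 2 h later and stained with antibodies including APC-anti-CXCR4. CXCR4⁺ cells counted by flow cytometry, at least 60,000 events per sample. n = 3 per group; mean ± SEM; t test against vehicle.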

Cytochrome P450 2C19 = Cytochrome P450 2C19 (Homo sapiens, UniProt P33261); test: Inhibition of human liver microsomal CYP2C19; format: ADME
Cytochrome P450 2C19, sequence (P33261 whole entry): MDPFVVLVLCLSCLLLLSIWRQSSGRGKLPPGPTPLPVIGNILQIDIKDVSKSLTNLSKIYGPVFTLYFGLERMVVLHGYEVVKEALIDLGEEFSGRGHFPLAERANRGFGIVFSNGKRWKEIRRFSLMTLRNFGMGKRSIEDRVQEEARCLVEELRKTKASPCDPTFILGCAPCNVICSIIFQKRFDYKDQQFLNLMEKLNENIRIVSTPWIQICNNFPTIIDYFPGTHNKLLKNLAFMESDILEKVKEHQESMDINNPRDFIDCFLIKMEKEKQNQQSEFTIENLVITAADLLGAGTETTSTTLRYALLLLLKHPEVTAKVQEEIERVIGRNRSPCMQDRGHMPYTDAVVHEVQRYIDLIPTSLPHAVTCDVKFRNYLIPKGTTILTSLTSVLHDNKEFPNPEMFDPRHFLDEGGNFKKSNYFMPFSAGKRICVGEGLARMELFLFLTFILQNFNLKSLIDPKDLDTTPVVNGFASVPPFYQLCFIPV

Mus musculus [9] = test: In vivo antagonist activity at CXCR4 in C57BL/6 mouse assessed as induction of neutrophils molization at 35 mg/kg, sc measured after 2 hrs relative to untreated control; format: functional
[10] = target: C-X-C chemokine receptor type 5 (Homo sapiens) (UniProt P32302); test: Antagonist activity at human CXCR5 expressed in CHOK1 cells assessed as inhibition of CXCL13-induced cAMP accumulation at 10 uM preincubated for 30 mins followed agonist addition measured after 30 to 60 mins; format: functional, cell-based; how it was run: as §1
[11] = target: C-C chemokine receptor type 7 (Homo sapiens) (UniProt P32248); test: Antagonist activity at human CCR7 expressed in CHOK1 cells assessed as inhibition of CCL19-induced cAMP accumulation at 10 uM preincubated for 30 mins followed agonist addition measured after 30 to 60 mins; format: functional, cell-based; how it was run: as §1
C-C chemokine receptor type 7 (Homo sapiens), sequence (P32248 whole entry): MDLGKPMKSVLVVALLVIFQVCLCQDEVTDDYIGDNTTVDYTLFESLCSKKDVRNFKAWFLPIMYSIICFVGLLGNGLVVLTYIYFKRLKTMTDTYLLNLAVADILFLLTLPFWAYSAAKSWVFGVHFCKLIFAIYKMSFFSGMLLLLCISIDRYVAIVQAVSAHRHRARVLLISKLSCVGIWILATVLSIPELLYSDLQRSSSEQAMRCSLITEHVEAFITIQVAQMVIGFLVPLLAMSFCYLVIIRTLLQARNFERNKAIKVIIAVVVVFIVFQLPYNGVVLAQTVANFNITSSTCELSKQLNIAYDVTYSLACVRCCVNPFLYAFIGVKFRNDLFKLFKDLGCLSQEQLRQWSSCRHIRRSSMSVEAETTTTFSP

Rattus norvegicus [12] = test: Hepatotoxicity in Sprague-Dawley rat assessed as effect on liver color at 50 mg/kg/day, sc administered for 14 days relative to control; format: toxicity, organism-based; conditions: in vivo, 336 h; how it was run: as §2
Mus musculus [13] = test: In vivo antagonist activity at CXCR4 in C57BL/6 mouse assessed as induction of lymphocytes molization at 35 mg/kg, sc measured after 2 hrs relative to AMD3100; format: functional; design: scale not given: the % may be the effect or the level left
How it was run: (§4)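 C57BL/6 mice given a single SC injection at 6 or 35 mg/kg. Blood collected 2 h after dosing and analysed for total white blood cells, neutrophils, lymphocytes and monocytes.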

Mus musculus [14] = test: In vivo induction of WBC mobilization in C57BL/6 mouse at 35 mg/kg, sc measured after 2 hrs; format: functional, organism-based; how it was run: as §4
[15] = Half life in C57BL/6 mouse at 6 mg/kg, sc measured up to 4 hrs post dose by LC-MS/MS analysis; format: ADME, organism-based; conditions: in vivo; how it was run: as §3
Mus musculus [16] = test: Induction hematopoietic stem cell mobilization in C57BL/6 mouse assessed as increase in CXCR4+ cells in blood at 35 mg/kg, sc measured after 2 hrs by APC-conjugated anti-CXCR4-staining based flow cytometry relative to vehicle control; format: functional
How it was run: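 Male C57BL/6 mice, 8–10 weeks old, received SC doses escalating through 1, 6, 20, 35 and 50 mg/kg. Blood was drawn 2 h after dosing and labelled with APC-conjugated anti-CXCR4 (clone 2B11). CXCR4⁺ cells were counted by flow cytometry, at least 60,000 events per point. Mean ± SEM, n = 3 per group, t test against vehicle.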

Rattus norvegicus [17] = test: Cardiotoxicity in Sprague-Dawley rat assessed as effect on heart color at 50 mg/kg/day, sc administered for 14 days relative to control; format: toxicity, organism-based; conditions: in vivo, 336 h; how it was run: as §2
Rattus norvegicus [18] = test: Toxicity in Sprague-Dawley rat assessed as effect on biochemistry parameters at 50 mg/kg/day, sc administered for 14 days relative to control; format: organism-based; conditions: in vivo, 336 h; how it was run: as §2
Mus musculus [19] = test: Induction of hematopoietic stem cell mobilization in C57BL/6 mouse assessed as increase in CFU-GM colonies from PBMC at 6 mg/kg, sc administered on day 5 post 100 ug/kg/day G-CSF addition for 4 days measured after 2 hrs post compound dose by colony forming assay relative to G-CSF alone; format: functional
How it was run: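 Male C57BL/6 mice given G-CSF 100 µg/kg SC daily for 4 days. On day 5, G-CSF was co-injected SC with compound. Heparinized blood taken 2 h later; PBMCs isolated and cultured in methylcellulose medium for 10–14 days. CFU-GM colonies (aggregates of ≥50 cells) counted under an inverted microscope. Mean ± SEM, 8–12 mice per group, t test.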

Mus musculus [20] = test: In vivo antagonist activity at CXCR4 in C57BL/6 mouse assessed as induction of lymphocytes molization at 35 mg/kg, sc measured after 2 hrs relative to untreated control; format: functional
Mus musculus [21] = test: In vivo antagonist activity at CXCR4 in C57BL/6 mouse assessed as induction of neutrophils molization at 35 mg/kg, sc measured after 2 hrs relative to AMD3100; format: functional; design: scale not given: the % may be the effect or the level left; how it was run: as §4
[22] = target: C-X-C chemokine receptor type 6 (Homo sapiens) (UniProt O00574); test: Antagonist activity at human CXCR6 at 10 uM preincubated for 30 mins followed agonist addition measured after 30 to 60 mins by cAMP assay; format: functional; how it was run: as §1
C-X-C chemokine receptor type 6 (Homo sapiens), sequence (O00574 whole entry, looked up): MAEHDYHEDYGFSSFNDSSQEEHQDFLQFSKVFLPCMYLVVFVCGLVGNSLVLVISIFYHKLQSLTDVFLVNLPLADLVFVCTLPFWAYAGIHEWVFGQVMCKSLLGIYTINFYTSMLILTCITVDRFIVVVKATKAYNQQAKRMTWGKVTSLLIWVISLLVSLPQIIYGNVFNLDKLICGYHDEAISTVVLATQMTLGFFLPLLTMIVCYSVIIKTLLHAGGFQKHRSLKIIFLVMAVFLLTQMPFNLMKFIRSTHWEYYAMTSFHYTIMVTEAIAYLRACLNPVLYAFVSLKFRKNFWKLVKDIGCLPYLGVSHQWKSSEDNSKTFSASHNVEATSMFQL

Cytochrome P450 1A2 = Cytochrome P450 1A2 (Homo sapiens, UniProt P05177); test: Inhibition of human liver microsomal CYP1A2; format: ADME
Cytochrome P450 1A2, sequence (P05177 whole entry): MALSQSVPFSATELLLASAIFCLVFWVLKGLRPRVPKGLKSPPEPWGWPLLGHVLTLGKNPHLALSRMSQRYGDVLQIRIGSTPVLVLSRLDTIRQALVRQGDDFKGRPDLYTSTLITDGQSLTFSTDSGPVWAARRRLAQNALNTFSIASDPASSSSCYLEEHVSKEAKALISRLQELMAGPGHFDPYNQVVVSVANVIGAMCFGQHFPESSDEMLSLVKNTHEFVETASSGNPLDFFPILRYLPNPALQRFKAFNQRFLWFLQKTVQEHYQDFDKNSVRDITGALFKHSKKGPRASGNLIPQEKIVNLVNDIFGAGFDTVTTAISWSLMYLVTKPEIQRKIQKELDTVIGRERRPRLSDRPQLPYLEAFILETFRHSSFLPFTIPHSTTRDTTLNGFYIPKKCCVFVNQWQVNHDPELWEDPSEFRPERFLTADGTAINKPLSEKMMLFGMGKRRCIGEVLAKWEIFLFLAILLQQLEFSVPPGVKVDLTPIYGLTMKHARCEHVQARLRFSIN

C-X-C chemokine receptor type 3 (Homo sapiens), sequence (P49682 whole entry): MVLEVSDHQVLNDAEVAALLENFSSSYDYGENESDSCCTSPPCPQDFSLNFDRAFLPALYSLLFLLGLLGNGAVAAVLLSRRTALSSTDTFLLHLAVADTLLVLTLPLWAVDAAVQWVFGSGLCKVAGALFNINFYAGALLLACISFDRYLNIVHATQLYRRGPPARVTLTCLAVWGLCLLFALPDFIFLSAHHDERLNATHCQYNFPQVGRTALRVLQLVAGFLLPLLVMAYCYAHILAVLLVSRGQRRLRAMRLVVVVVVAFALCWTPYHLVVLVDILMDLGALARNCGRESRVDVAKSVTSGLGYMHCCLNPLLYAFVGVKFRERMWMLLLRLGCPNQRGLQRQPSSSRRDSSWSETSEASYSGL

In the case of `Cc1cc(NC2CCN(C(=O)CCNCC(=O)O)CC2)nc(NCc2cn(CCCNCCCNC3CCCCC3)nn2)n1`, the Efficacy [1] is reported as -7.6%, the inhibition [2] is reported as 73% and the Activity (Rattus norvegicus [3]) is reported as “Non-Toxic”. The Activity (Rattus norvegicus [4]) was “Non-Toxic”, the Efficacy [5] was 0.5% and the Activity (Rattus norvegicus [6]) was “Non-Toxic”. For the same molecule, the AUC(0-t) at 4 h [7] was 13.5 µg·h/mL, the Activity (Mus musculus [8]) was “inactive” and the IC50 (Cytochrome P450 2C19) was > 100 µM. For the same molecule, the “fold change (FC)” value (Mus musculus [9]) was 2 - 4, the Efficacy [10] was -11% and the Efficacy [11] was -4.2%. For the same molecule, the Activity (Rattus norvegicus [12]) was “Non-Toxic”, the Activity (Mus musculus [13]) was 30 - 50% and the Activity (Mus musculus [14]) was “Active”. For the same molecule, the half-life [15] was 30 min, the “fold change (FC)” value (Mus musculus [16]) was 3 and the Activity (Rattus norvegicus [17]) was “Non-Toxic”. For the same molecule, the Activity (Rattus norvegicus [18]) was “Non-Toxic”, the “fold change (FC)” value (Mus musculus [19]) was 5.3 and the “fold change (FC)” value (Mus musculus [20]) was 2 - 4. The Activity (Mus musculus [21]) was 30 - 50%, the Efficacy [22] was -3.9% and the IC50 (Cytochrome P450 1A2) was > 100 µM.
